Here are results for twelve molecules from ChEMBL document CHEMBL1144610, “High-affinity carbamate analogues of morphinan at opioid receptors” (Bioorg Med Chem Lett, 2007).

Experiment [1] addresses T1, Kappa-type opioid receptor (Homo sapiens, UniProt P41145). In words: Displacement of [3H]U-69593 from human kappa opioid receptors expressed in CHO cell membrane. Background: Displacement assays read how much labelled ligand stays bound in the presence of the test substance.
In experiment [2] the target is Delta-type opioid receptor (Homo sapiens, UniProt P41143). The experiment in a line: Displacement of [3H]naltrindole from human delta opioid receptors expressed in CHO cell membrane.
Sequence of Delta-type opioid receptor (P41143 whole entry): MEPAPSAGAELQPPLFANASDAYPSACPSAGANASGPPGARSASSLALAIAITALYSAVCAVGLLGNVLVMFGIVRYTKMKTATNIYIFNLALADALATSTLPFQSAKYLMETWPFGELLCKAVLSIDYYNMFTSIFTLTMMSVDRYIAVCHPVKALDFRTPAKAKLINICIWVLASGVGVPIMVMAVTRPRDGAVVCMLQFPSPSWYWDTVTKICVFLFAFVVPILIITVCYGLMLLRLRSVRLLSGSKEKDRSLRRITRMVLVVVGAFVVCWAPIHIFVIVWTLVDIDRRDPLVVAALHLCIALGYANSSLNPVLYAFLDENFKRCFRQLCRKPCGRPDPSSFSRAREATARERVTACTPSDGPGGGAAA
Experiment [3] deals with T2, Mu-type opioid receptor (Homo sapiens, UniProt P35372). The experiment in a line: Displacement of [3H]DAMGO from human mu opioid receptors expressed in CHO cell membrane.
T2 sequence (P35372 whole entry): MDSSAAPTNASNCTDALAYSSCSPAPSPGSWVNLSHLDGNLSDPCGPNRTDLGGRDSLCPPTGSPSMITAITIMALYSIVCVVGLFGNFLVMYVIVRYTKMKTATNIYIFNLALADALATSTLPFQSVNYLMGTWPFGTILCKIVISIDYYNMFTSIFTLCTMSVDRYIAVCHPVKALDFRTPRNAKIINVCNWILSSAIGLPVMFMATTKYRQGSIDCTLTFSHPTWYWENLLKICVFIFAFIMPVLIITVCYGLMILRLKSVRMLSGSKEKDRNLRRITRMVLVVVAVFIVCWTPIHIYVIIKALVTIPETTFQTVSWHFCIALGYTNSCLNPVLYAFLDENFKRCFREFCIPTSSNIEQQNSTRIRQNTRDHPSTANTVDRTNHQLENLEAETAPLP
The target of experiment [4] is Opioid receptors; mu & kappa (Homo sapiens) (UniProt P41145+P35372). The experiment in a line: Selectivity for kappa opioid receptor over mu opioid receptor expressed in CHO cells. Format: cell-based.
Sequence of Opioid receptors; mu & kappa (Homo sapiens) (P35372 whole entry, looked up): as the sequence (P35372 whole entry) above
Sequence of Opioid receptors; mu & kappa (Homo sapiens) (P41145 whole entry, looked up): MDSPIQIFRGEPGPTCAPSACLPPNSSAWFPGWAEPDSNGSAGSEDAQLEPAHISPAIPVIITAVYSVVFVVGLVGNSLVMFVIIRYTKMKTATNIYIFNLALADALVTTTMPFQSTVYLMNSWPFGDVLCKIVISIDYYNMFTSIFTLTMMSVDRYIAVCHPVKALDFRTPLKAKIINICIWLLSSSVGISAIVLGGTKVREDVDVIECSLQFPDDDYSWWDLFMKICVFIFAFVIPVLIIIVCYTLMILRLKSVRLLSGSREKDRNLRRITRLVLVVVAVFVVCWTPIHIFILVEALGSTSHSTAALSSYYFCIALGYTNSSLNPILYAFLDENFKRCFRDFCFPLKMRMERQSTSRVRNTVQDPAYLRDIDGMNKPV
In experiment [5] the target is Opioid receptors; delta & kappa (Homo sapiens) (UniProt P41145+P41143). The experiment in a line: Selectivity for kappa opioid receptor over delta opioid receptor. In kind it is protein assay.
Sequence of Opioid receptors; delta & kappa (Homo sapiens) (P41143 whole entry, looked up): as the sequence (P41143 whole entry) above
Sequence of Opioid receptors; delta & kappa (Homo sapiens) (P41145 whole entry, looked up): as the sequence (P41145 whole entry, looked up) above
Experiment [6] has as its target T2, Mu-type opioid receptor. The experiment in a line: Agonist activity at human mu opioid receptor expressed in CHO cells assessed as maximal stimulation of [35S]GTP-gamma-S binding. In kind it is functional, cell-based. On the technique in general: Binding of GTPγS marks nucleotide exchange on a G protein.
For experiment [7], the target named is T1, Kappa-type opioid receptor. In words: Agonist activity at human opioid kappa receptor expressed in CHO cells assessed as maximal stimulation of [35S]GTP-gamma-S binding relative to control. Format: functional, cell-based. Put shortly:
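CHO cell membranes stably expressing only the human κ opioid receptor were incubated with varying concentrations of each compound. Stimulation of [35S]GTPγS binding was measured, and maximal stimulation was taken as Emax.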

For experiment [8], the target named is T2, Mu-type opioid receptor. The experiment in a line: Antagonist activity at human mu opioid receptor expressed in CHO cells assessed as DAMGO-stimulated [35S]GTP-gamma-S binding. Format: functional, cell-based.
Experiment [9] concerns the target T1, Kappa-type opioid receptor. The experiment in a line: Agonist activity at huma kappa opioid receptor expressed in CHO cells assessed as […] of [35S]GTP-gamma-S binding. Format: functional, cell-based.
Experiment [10] in a line: Displacement of [3H]naltrindole from human delta opioid receptors expressed in CHO cell membrane.

Each structure is given as a SMILES string. Active and inactive are the calls of the source. The rule behind the calls is not given here.

T1 sequence (P41145 whole entry): as the sequence (P41145 whole entry, looked up) above

In general, Ki refers to a measure of affinity in units of concentration, obtained from inhibition or displacement. Low values mean a stronger hold on the target, high ones a looser hold on the target. Regarding `CCNC(=O)Oc1ccc2c(c1)C13CCCCC1C(C2)N(C)CC3` (stereo not given), the values for the Ki in [1], in experiment [2] and in experiment [3] were 36 nM, 78 nM and 4.8 nM, respectively. Further, the Ratio Ki in experiment [4] came to 0.1; in [5], 2.
Usually EC50 stands for the concentration needed to bring the measured effect to its halfway point. Broadly, the Emax is the size of the effect at its maximum, as opposed to the concentration needed. As for `CCNC(=O)Oc1ccc2c(c1)C13CCCCC1C(C2)N(CC1CCC1)CC3` (stereo not given), the EC50 in experiment [6] was determined as 39 nM; in [9], 23 nM. For the same molecule, the Emax in experiment [6] was determined as 32%; in [7] it was 61%. Besides, the Ki in experiment [1] was 4.3 nM; in experiment [2] it was 27 nM; in [3], 3.7 nM. In addition, the result in [8] was inactive. In [8], the Imax stood at 33%. Moreover, the Ratio Ki in [4] is 0.9; in [5] it was 6.
For `CNC(=O)Oc1ccc2c(c1)C13CCCCC1C(C2)N(C)CC3` (stereo not given), the EC50 amounted to 50 nM in experiment [6] and 29 nM in experiment [9]. The Emax in experiment [6] came to 71%; in [7] it was 96%. In addition, the inhibition constant (Ki) was 3.3 nM in experiment [1], 53 nM in [2] and 1.4 nM in experiment [3]. Besides, the Ratio Ki in experiment [4] is 0.4; in [5] it was 16.
The term IC50 denotes the concentration that inhibits the measured activity by half. For the molecule `O=C(Nc1ccccc1)Oc1ccc2c(c1)C13CCCCC1C(C2)N(CC1CC1)CC3` (stereo not given), the EC50 in experiment [6] came to 0.44 nM; in experiment [9] it was 0.38 nM. For the same molecule, the Emax in experiment [6] amounted to 39%; in experiment [7], 120%. In addition, the Ki was found to be 0.046 nM in experiment [1], 1.6 nM in experiment [2] and 0.11 nM in experiment [3]. In addition, the IC50 in [8] was 6.4 nM. For the same molecule, the Imax in experiment [8] turned out to be 70%. In addition, the Ratio Ki in [4] came to 2.4; in [5] it was 35.
For `CNC(=O)Oc1ccc2c(c1)C13CCCCC1C(C2)N(CC1CC1)CC3` (single isomer, unassigned; (-)), the EC50 in experiment [6] was determined as 14 nM; in experiment [9], 16 nM. In addition, the Emax was found to be 44% in experiment [6] and 78% in [7]. Also, the Ki in experiment [1] stood at 3.4 nM; in experiment [2], 42 nM; in [3], 5.3 nM. Further, the Ratio Ki in experiment [4] was 1.6; in experiment [5], 12.
For the molecule `CNC(=O)Oc1ccc2c(c1)C13CCCCC1C(C2)N(CC1CCC1)CC3` (single isomer, unassigned; (-)), the figures for the EC50 in experiment [6] and in experiment [9] were 11 nM and 9.6 nM, respectively. For the same molecule, the Emax in experiment [6] turned out to be 60%; in experiment [7] it was 88%. The figures for the Ki in [1], in experiment [2] and in experiment [3] were 0.81 nM, 30 nM and 1.2 nM, respectively. Besides, the Ratio Ki turned out to be 1.5 in experiment [4] and 37 in experiment [5].
Regarding `O=C(Nc1ccccc1)Oc1ccc2c(c1)C13CCCCC1C(C2)N(CC1CCC1)CC3` (single isomer, unassigned; (-)), the EC50 was 1.3 nM in experiment [6] and 2.2 nM in experiment [9]. Moreover, the Emax in experiment [6] came out at 80%; in experiment [7] it was 74%. In addition, the Ki stood at 0.051 nM in experiment [1], 3.9 nM in experiment [2] and 0.12 nM in [3]. Further, the IC50 in experiment [8] was found to be 22 nM. Further, the Imax in [8] stood at 37%. Further, the figures for the Ratio Ki in experiment [4] and in experiment [5] were 2 and 76, respectively.
In the case of `O=C(NCc1ccccc1)Oc1ccc2c(c1)C13CCCCC1C(C2)N(CC1CC1)CC3` (single isomer, unassigned; (-)), the EC50 in experiment [6] was found to be 2.2 nM; in experiment [9], 1.1 nM. For the same molecule, the Emax in experiment [6] is 39%; in experiment [7], 130%. The Ki came out at 0.14 nM in [1], 2.7 nM in experiment [2] and 0.3 nM in experiment [3]. Besides, the IC50 in [8] was found to be 16 nM. Further, in experiment [8], the Imax was 71%. In addition, the results for the Ratio Ki in experiment [4] and in experiment [5] were 2 and 20, respectively.
In the case of `O=C(NCc1ccccc1)Oc1ccc2c(c1)C13CCCCC1C(C2)N(CC1CCC1)CC3` (single isomer, unassigned; (-)), the EC50 in experiment [6] is 7.1 nM; in [9] it was 4.7 nM. Also, the results for the Emax in experiment [6] and in experiment [7] were 54% and 110%, respectively. Besides, the Ki in experiment [1] was 0.3 nM; in experiment [2], 15 nM; in [3] it was 0.7 nM. Moreover, in experiment [8], the IC50 was found to be 260 nM. In addition, the Imax in experiment [8] came to 50%. The Ratio Ki in experiment [4] is 0.4; in [5], 50.
Consider `CCNC(=O)Oc1ccc2c(c1)C13CCCCC1C(C2)N(CC1CC1)CC3` (single isomer, unassigned; (-)), for which the results for the EC50 in experiment [6] and in experiment [9] were 2.4 nM and 1.2 nM, respectively. Also, the values for the Emax in [6] and in experiment [7] were 40% and 140%, respectively. In addition, the values for the Ki in experiment [1], in [2] and in experiment [3] were 0.14 nM, 2.8 nM and 0.29 nM, respectively. Also, in [8], the IC50 turned out to be 10 nM. For the same molecule, in [8], the Imax stood at 68%. Besides, the Ratio Ki in experiment [4] worked out at 2; in experiment [5] it was 20.
`Oc1ccc2c(c1)[C@@]13CCCC[C@H]1[C@@H](C2)N(CC1CCC1)CC3` [BUTORPHAN] displayed a Ki in experiment [10] of 5.9 nM.
Take `Oc1ccc2c(c1)[C@@]13CCCC[C@H]1[C@@H](C2)N(CC1CC1)CC3` [CYCLORPHAN]: in experiment [10], the Ki came out at 1.9 nM.
